Results taken from ChEMBL document CHEMBL4689842, “EUbOPEN Chemogenomics Library wave 1” (2021).

Tested on: Fibroblast
Experiment: Multiplex assay against human fibroblast
Assay type: toxicity, cell-based
Summary of the method: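 Values for tubulin, mitochondrial-mass and membrane-permeability phenotypes are per cents of cells with healthy nuclei. These cells were identified by CellPathfinder machine-learning gating of live cells that had been stained at seeding with Hoechst33342, BioTracker Green Microtubule Cytoskeleton Dye, MitoTracker Red and Annexin V Alexa Fluor 680 and imaged on a CQ1 microscope at 37°C and 5% CO2 after compound addition. The gating first set Hoechst high-intensity objects apart from normal cells, then split normal cells into healthy, pyknosed or fragmented nuclei, and pyknosed cells into mitotic or apoptotic.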

[1] = 12 h, 1 µM, compound concentration 1 uM, replicate 1
[2] = 12 h, 1 µM, compound concentration 1 uM, replicate 2
[3] = 12 h, 10 µM, compound concentration 10 uM, replicate 1
[4] = 12 h, 10 µM, compound concentration 10 uM, replicate 2
[5] = 24 h, 1 µM, compound concentration 1 uM, replicate 1
[6] = 24 h, 1 µM, compound concentration 1 uM, replicate 2
[7] = 24 h, 10 µM, compound concentration 10 uM, replicate 1
[8] = 24 h, 10 µM, compound concentration 10 uM, replicate 2
[9] = 48 h, 1 µM, compound concentration 1 uM, replicate 1
[10] = 48 h, 1 µM, compound concentration 1 uM, replicate 2
[11] = 48 h, 10 µM, compound concentration 10 uM, replicate 1
[12] = 48 h, 10 µM, compound concentration 10 uM, replicate 2

SMILES: C[C@]12CC[C@@H]3c4ccc(O)cc4CC[C@H]3[C@@H]1CC[C@@H]2O [ESTRADIOL]
- Population Apoptotic (%) [1]: 73%
- Population Fragmented Nuclei (%) [1]: 30%
- Population Healthy Nuclei (%) [1]: 50%
- Population Hoechst High Intensity Objects (%) [1]: 21%
- Population Membrane Permeable-Phenotype (%) [1]: 20%
- Population Mitochondria Different-Phenotype (%) [1]: 9%
- Population Mitotic Cells (%) [1]: 26%
- Population Normal (%) [1]: 78%
- Population Pyknosed Nuclei (%) [1]: 18%
- Population Tubulin-Different-Phenotype (%) [1]: 46%
- Population Apoptotic (%) [2]: 50%
- Population Fragmented Nuclei (%) [2]: 8%
- Population Healthy Nuclei (%) [2]: 86%
- Population Hoechst High Intensity Objects (%) [2]: 5%
- Population Membrane Permeable-Phenotype (%) [2]: 4%
- Population Mitochondria Different-Phenotype (%) [2]: 8%
- Population Mitotic Cells (%) [2]: 50%
- Population Normal (%) [2]: 94%
- Population Pyknosed Nuclei (%) [2]: 5%
- Population Tubulin-Different-Phenotype (%) [2]: 14%
- Population Apoptotic (%) [3]: 75%
- Population Fragmented Nuclei (%) [3]: 24%
- Population Healthy Nuclei (%) [3]: 57%
- Population Hoechst High Intensity Objects (%) [3]: 14%
- Population Membrane Permeable-Phenotype (%) [3]: 20%
- Population Mitochondria Different-Phenotype (%) [3]: 7%
- Population Mitotic Cells (%) [3]: 25%
- Population Normal (%) [3]: 85%
- Population Pyknosed Nuclei (%) [3]: 18%
- Population Tubulin-Different-Phenotype (%) [3]: 33%
- Population Apoptotic (%) [4]: 25%
- Population Fragmented Nuclei (%) [4]: 9%
- Population Healthy Nuclei (%) [4]: 77%
- Population Hoechst High Intensity Objects (%) [4]: 8%
- Population Membrane Permeable-Phenotype (%) [4]: 4%
- Population Mitochondria Different-Phenotype (%) [4]: 12%
- Population Mitotic Cells (%) [4]: 75%
- Population Normal (%) [4]: 91%
- Population Pyknosed Nuclei (%) [4]: 12%
- Population Tubulin-Different-Phenotype (%) [4]: 25%
- Population Apoptotic (%) [5]: 45%
- Population Fragmented Nuclei (%) [5]: 33%
- Population Healthy Nuclei (%) [5]: 50%
- Population Hoechst High Intensity Objects (%) [5]: 18%
- Population Membrane Permeable-Phenotype (%) [5]: 29%
- Population Mitochondria Different-Phenotype (%) [5]: 3%
- Population Mitotic Cells (%) [5]: 55%
- Population Normal (%) [5]: 82%
- Population Pyknosed Nuclei (%) [5]: 16%
- Population Tubulin-Different-Phenotype (%) [5]: 43%
- Population Apoptotic (%) [6]: 50%
- Population Fragmented Nuclei (%) [6]: 4%
- Population Healthy Nuclei (%) [6]: 89%
- Population Hoechst High Intensity Objects (%) [6]: 3%
- Population Membrane Permeable-Phenotype (%) [6]: 4%
- Population Mitochondria Different-Phenotype (%) [6]: 9%
- Population Mitotic Cells (%) [6]: 50%
- Population Normal (%) [6]: 96%
- Population Pyknosed Nuclei (%) [6]: 6%
- Population Tubulin-Different-Phenotype (%) [6]: 14%
- Population Apoptotic (%) [7]: 73%
- Population Fragmented Nuclei (%) [7]: 22%
- Population Healthy Nuclei (%) [7]: 60%
- Population Hoechst High Intensity Objects (%) [7]: 11%
- Population Membrane Permeable-Phenotype (%) [7]: 29%
- Population Mitochondria Different-Phenotype (%) [7]: 9%
- Population Mitotic Cells (%) [7]: 26%
- Population Normal (%) [7]: 88%
- Population Pyknosed Nuclei (%) [7]: 17%
- Population Tubulin-Different-Phenotype (%) [7]: 35%
- Population Apoptotic (%) [8]: 30%
- Population Fragmented Nuclei (%) [8]: 18%
- Population Healthy Nuclei (%) [8]: 68%
- Population Hoechst High Intensity Objects (%) [8]: 3%
- Population Membrane Permeable-Phenotype (%) [8]: 5%
- Population Mitochondria Different-Phenotype (%) [8]: 11%
- Population Mitotic Cells (%) [8]: 70%
- Population Normal (%) [8]: 96%
- Population Pyknosed Nuclei (%) [8]: 13%
- Population Tubulin-Different-Phenotype (%) [8]: 43%
- Population Apoptotic (%) [9]: 83%
- Population Fragmented Nuclei (%) [9]: 42%
- Population Healthy Nuclei (%) [9]: 51%
- Population Hoechst High Intensity Objects (%) [9]: 24%
- Population Membrane Permeable-Phenotype (%) [9]: 26%
- Population Mitochondria Different-Phenotype (%) [9]: 0%
- Population Mitotic Cells (%) [9]: 16%
- Population Normal (%) [9]: 75%
- Population Pyknosed Nuclei (%) [9]: 5%
- Population Tubulin-Different-Phenotype (%) [9]: 42%
- Population Apoptotic (%) [10]: 0%
- Population Fragmented Nuclei (%) [10]: 24%
- Population Healthy Nuclei (%) [10]: 74%
- Population Hoechst High Intensity Objects (%) [10]: 14%
- Population Membrane Permeable-Phenotype (%) [10]: 8%
- Population Mitotic Cells (%) [10]: 100%
- Population Normal (%) [10]: 85%
- Population Pyknosed Nuclei (%) [10]: 1%
- Population Tubulin-Different-Phenotype (%) [10]: 26%
- Population Apoptotic (%) [11]: 66%
- Population Fragmented Nuclei (%) [11]: 36%
- Population Healthy Nuclei (%) [11]: 58%
- Population Hoechst High Intensity Objects (%) [11]: 13%
- Population Membrane Permeable-Phenotype (%) [11]: 11%
- Population Mitochondria Different-Phenotype (%) [11]: 3%
- Population Mitotic Cells (%) [11]: 33%
- Population Normal (%) [11]: 86%
- Population Pyknosed Nuclei (%) [11]: 5%
- Population Tubulin-Different-Phenotype (%) [11]: 17%
- Population Apoptotic (%) [12]: 0%
- Population Fragmented Nuclei (%) [12]: 32%
- Population Healthy Nuclei (%) [12]: 65%
- Population Hoechst High Intensity Objects (%) [12]: 2%
- Population Membrane Permeable-Phenotype (%) [12]: 16%
- Population Mitochondria Different-Phenotype (%) [12]: 1%
- Population Mitotic Cells (%) [12]: 100%
- Population Normal (%) [12]: 97%
- Population Pyknosed Nuclei (%) [12]: 2%
- Population Tubulin-Different-Phenotype (%) [12]: 41%
